Test results from ChEMBL document CHEMBL5329223, “Newly synthesized 6-substituted piperazine/phenyl-9-cyclopentyl containing purine nucleobase analogs act as potent anticancer agents and induce apoptosis via inhibiting Src in hepatocellular carcinoma cells” (RSC Med Chem, 2023).
Active and inactive are the calls of the source. The calls are words filed in the database; no cut-off is given here.

Assays:
[1] = tested on: Hep 3B2; test: Cytotoxicity against human Hep3B cells assessed as cell growth inhibition incubated for 72 hrs by SRB assay; format: functional, cell-based
Method in brief: (§1)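 Cells seeded at 1000–3000 per well, treated after 24 h with 2.5–40 μM (40, 20, 10, 5, 2.5 μM) for 72 h, in duplicate or triplicate; DMSO negative control. Fixed with 10% TCA 1 h at 4 °C, stained with 0.4% SRB in 1% acetic acid, dye solubilized in 10 mM TBS, A515 read; OD normalized to DMSO control, IC50 from growth-inhibition curves.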

[2] = tested on: PLC; test: Cytotoxicity against human PLC cells assessed as cell growth inhibition incubated for 72 hrs by SRB assay; format: functional, cell-based; method in brief: as §1
[3] = tested on: Huh-7; test: Induction of apoptosis in human Huh-7 cells assessed as increase in PARP-1 cleavage at 5 uM incubated for 72 hrs by Western blot analysis; format: functional, cell-based
Method in brief: (§2)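 Huh7 cells (300 000 per dish) treated 24 h after seeding with 5 μM or DMSO for 72 h. Immunoblot for PARP-1, phospho-Src Tyr416, Src, Rb, phospho-Rb Ser807/811, Cdk2; calnexin and actin as loading controls.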

[4] = tested on: SNU-398; test: Cytotoxicity against human SNU-398 cells assessed as cell growth inhibition incubated for 72 hrs by SRB assay; format: functional, cell-based; conditions: SNU-398, 72 h; method in brief: as §1
[5] = tested on: SNU-475; test: Cytotoxicity against human SNU-475 cells assessed as cell growth inhibition incubated for 72 hrs by SRB assay; format: functional, cell-based; conditions: SNU-475, 72 h; method in brief: as §1
[6] = target: Proto-oncogene tyrosine-protein kinase Src (Homo sapiens) (UniProt P12931); test: Inhibition of Src activation in human Huh-7 cells assessed as decrease in Cdk2 level at 5 uM incubated for 72 hrs by Western blot analysis; format: cell-based; method in brief: as §2
Proto-oncogene tyrosine-protein kinase Src (Homo sapiens), sequence (P12931 2-536 limits assumed): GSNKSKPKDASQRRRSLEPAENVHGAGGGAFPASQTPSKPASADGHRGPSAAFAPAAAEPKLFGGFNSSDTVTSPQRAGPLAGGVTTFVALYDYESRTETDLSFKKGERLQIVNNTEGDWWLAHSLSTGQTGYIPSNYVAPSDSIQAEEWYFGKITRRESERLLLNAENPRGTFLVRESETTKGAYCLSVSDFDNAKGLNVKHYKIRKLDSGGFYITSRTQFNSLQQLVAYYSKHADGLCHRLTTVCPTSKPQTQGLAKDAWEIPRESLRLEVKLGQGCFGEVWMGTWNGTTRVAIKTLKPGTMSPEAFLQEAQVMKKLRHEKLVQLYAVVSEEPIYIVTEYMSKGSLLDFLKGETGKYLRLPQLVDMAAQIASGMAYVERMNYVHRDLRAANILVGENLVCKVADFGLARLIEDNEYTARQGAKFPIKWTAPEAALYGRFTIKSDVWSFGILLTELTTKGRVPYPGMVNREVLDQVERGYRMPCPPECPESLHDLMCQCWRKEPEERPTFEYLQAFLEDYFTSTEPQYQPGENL

[7] = tested on: MCF7; test: Cytotoxicity against human MCF7 cells assessed as cell growth inhibition incubated for 72 hrs by SRB assay; format: functional, cell-based; conditions: MCF7, 72 h; method in brief: as §1
[8] = target: Proto-oncogene tyrosine-protein kinase Src (Homo sapiens) (UniProt P12931); test: Inhibition of Src activation in human Huh-7 cells assessed as decrease in phosphorylated Src level at 5 uM incubated for 72 hrs by Western blot analysis; format: cell-based; method in brief: as §2
[9] = tested on: Huh-7; test: Cytotoxicity against human Huh-7 cells assessed as cell growth inhibition incubated for 72 hrs by SRB assay; format: functional, cell-based; conditions: Huh-7, 72 h; method in brief: as §1
[10] = tested on: Mahlavu; test: Upregulation of intracellular ATP level in human Mahlavu cells at 5 uM incubated for 72 hrs by Kinase Glo assay; format: functional, cell-based
Method in brief: (§3)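 Huh7 and Mahlavu cells grown 24 h, then treated with 5 μM for 72 h. Lysates protein-normalized by Bradford; ATP read by Kinase-Glo Plus luminescence per kit protocol. Staurosporine positive control, DMSO negative control.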

[11] = tested on: SNU-182; test: Cytotoxicity against human SNU-182 cells assessed as cell growth inhibition incubated for 72 hrs by SRB assay; format: functional, cell-based; conditions: SNU-182, 72 h; method in brief: as §1
[12] = target: ALK tyrosine kinase receptor (Homo sapiens) (UniProt Q9UM73); test: Inhibition of human ALK at 5 uM by Kinomescan profiling analysis relative to control
ALK tyrosine kinase receptor (Homo sapiens), sequence (Q9UM73 19-1620 limits assumed): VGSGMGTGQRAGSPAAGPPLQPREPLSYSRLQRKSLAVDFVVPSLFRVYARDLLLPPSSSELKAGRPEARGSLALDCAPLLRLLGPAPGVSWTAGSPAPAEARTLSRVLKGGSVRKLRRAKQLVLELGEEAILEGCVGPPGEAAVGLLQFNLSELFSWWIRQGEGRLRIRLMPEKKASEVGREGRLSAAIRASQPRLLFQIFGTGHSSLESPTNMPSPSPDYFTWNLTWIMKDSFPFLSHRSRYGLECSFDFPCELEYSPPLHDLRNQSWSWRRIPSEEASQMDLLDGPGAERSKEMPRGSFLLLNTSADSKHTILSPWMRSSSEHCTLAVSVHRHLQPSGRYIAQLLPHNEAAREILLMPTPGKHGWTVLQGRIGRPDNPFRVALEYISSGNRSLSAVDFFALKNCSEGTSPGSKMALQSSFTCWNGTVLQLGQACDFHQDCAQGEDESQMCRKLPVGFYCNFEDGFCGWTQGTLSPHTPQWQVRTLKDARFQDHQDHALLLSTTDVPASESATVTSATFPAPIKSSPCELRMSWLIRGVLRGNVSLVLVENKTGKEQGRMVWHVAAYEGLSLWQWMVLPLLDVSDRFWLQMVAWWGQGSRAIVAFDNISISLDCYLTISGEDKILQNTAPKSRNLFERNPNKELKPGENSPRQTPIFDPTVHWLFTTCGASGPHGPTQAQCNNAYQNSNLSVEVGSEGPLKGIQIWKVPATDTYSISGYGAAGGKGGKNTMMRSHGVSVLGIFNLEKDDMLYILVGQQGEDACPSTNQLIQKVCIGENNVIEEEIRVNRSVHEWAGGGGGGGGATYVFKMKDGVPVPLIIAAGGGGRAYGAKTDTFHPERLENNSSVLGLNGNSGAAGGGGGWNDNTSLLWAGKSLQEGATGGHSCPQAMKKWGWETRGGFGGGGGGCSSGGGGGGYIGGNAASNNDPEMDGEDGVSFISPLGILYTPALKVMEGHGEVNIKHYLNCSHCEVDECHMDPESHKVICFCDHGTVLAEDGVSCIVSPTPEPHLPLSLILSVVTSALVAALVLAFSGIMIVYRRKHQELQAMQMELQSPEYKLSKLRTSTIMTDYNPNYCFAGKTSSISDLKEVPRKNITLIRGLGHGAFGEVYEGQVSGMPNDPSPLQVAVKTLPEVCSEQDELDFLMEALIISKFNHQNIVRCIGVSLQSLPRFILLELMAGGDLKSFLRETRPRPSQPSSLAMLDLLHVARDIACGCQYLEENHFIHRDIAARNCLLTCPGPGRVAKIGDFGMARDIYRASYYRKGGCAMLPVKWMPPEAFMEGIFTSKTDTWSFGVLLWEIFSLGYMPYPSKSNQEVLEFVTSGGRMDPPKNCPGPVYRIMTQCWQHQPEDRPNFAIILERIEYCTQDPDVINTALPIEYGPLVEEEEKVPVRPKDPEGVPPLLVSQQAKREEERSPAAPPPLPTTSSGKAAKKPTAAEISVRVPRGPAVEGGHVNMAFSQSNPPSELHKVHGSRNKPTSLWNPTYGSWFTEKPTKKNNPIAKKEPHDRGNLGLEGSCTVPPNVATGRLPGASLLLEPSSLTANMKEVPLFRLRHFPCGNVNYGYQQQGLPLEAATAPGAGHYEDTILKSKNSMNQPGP
Method in brief: (§4)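 Compounds in DMSO screened by KINOMEScan against a panel of human kinases for direct interaction, at 5000 nM or 10 000 nM depending on compound; scores calculated relative to DMSO negative control.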

[13] = target: Proto-oncogene tyrosine-protein kinase Src (Homo sapiens) (UniProt P12931); test: Inhibition of Src activation in human Huh-7 cells assessed as decrease in cyclin E level at 5 uM incubated for 72 hrs by Western blot analysis; format: cell-based; method in brief: as §2
[14] = target: Proto-oncogene tyrosine-protein kinase Src (Homo sapiens) (UniProt P12931); test: Inhibition of Src activation in human Huh-7 cells assessed as decrease in phosphorylated Rb level at 5 uM incubated for 72 hrs by Western blot analysis; format: cell-based; method in brief: as §2
[15] = tested on: SNU-449; test: Cytotoxicity against human SNU-449 cells assessed as cell growth inhibition incubated for 72 hrs by SRB assay; format: functional, cell-based; conditions: SNU-449, 72 h; method in brief: as §1
[16] = tested on: HCT-116; test: Cytotoxicity against human HCT-116 cells assessed as cell growth inhibition incubated for 72 hrs by SRB assay; format: functional, cell-based; conditions: HCT-116, 72 h; method in brief: as §1
[17] = tested on: Huh-7; test: Induction of cell cycle arrest in human Huh-7 cells assessed as increase in accumulation of cells at subG1 phase at 5 uM incubated for 72 hrs by PI staining based flow cytometry; format: functional
Method in brief: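 Huh7 and Mahlavu cells serum-starved 24 h to synchronize, then given 5 μM or DMSO in fresh growth medium for 72 h. Trypsinized, fixed in ice-cold 70% ethanol at least 3 h at −20 °C, PI-stained with a cell cycle kit, analyzed by flow cytometry for SubG1.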

[18] = tested on: Mahlavu; test: Cytotoxicity against human Mahlavu cells assessed as cell growth inhibition incubated for 72 hrs by SRB assay; format: functional, cell-based; method in brief: as §1
[19] = tested on: Huh-7; test: Upregulation of intracellular ATP level in human Huh-7 cells at 5 uM incubated for 72 hrs by Kinase Glo assay; format: functional, cell-based; method in brief: as §3
[20] = target: Tyrosine-protein kinase BTK (Homo sapiens) (UniProt Q06187); test: Inhibition of human BTK at 5 uM by Kinomescan profiling analysis relative to control; method in brief: as §4
Tyrosine-protein kinase BTK (Homo sapiens), sequence (Q06187 whole entry): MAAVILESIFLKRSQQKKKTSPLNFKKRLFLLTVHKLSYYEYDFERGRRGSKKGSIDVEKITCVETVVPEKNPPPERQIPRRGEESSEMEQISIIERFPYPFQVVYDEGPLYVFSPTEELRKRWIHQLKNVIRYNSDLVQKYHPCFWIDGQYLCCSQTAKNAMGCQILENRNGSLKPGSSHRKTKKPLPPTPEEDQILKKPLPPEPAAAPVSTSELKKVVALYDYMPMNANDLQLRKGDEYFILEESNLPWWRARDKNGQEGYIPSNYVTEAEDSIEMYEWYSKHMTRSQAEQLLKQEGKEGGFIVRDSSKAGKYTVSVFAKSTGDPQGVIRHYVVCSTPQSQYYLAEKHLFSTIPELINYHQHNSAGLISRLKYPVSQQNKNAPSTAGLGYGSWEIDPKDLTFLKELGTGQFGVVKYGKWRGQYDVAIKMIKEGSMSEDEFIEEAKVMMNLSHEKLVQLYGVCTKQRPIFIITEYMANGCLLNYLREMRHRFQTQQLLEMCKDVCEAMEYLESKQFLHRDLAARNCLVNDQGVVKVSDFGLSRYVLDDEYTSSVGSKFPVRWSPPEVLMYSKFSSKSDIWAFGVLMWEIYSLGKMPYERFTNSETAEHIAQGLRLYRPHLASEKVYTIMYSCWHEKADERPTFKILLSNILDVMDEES

[21] = tested on: SNU-387; test: Cytotoxicity against human SNU-387 cells assessed as cell growth inhibition incubated for 72 hrs by SRB assay; format: functional, cell-based; conditions: SNU-387, 72 h; method in brief: as §1
[22] = Cytotoxicity against human FOCUS cells assessed as cell growth inhibition incubated for 72 hrs by SRB assay; format: functional, cell-based; method in brief: as §1
[23] = tested on: Huh-7; test: Induction of morphological changes in human Huh-7 cells assessed as horseshoe-like condensed nuclei at 5 uM incubated for 72 hrs by Hoechst 33258 dye based microscopy; format: functional, cell-based
Method in brief: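 Huh7 cells on coverslips (50 000 per well) given 5 μM or DMSO 24 h after seeding for 72 h; permeabilized with ice-cold methanol 10 min, Hoechst 33258 stain 5 min in the dark, imaged by fluorescence microscopy with 40× objective.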

[24] = tested on: HepG2; test: Cytotoxicity against human HepG2 cells assessed as cell growth inhibition incubated for 72 hrs by SRB assay; format: functional, cell-based; conditions: HepG2, 72 h; method in brief: as §1
[25] = tested on: Huh-7; test: Cytotoxicity against human Huh-7 cells assessed as cell growth inhibition at 0.625 to 5 uM measured upto 72 hrs by RT-CES analysis; format: functional, cell-based; conditions: dose 0.625-5 µM
Method in brief: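 Huh7 cells, 2000 per well, treated 24 h after seeding alongside DMSO control; cell index from impedance recorded every 30 min; plots for each concentration normalized to DMSO-treated cells.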

[26] = tested on: SNU-423; test: Cytotoxicity against human SNU-423 cells assessed as cell growth inhibition incubated for 72 hrs by SRB assay; format: functional, cell-based; conditions: SNU-423, 72 h; method in brief: as §1
[27] = target: T1, Discoidin domain-containing receptor 2 (Homo sapiens) (UniProt Q16832); test: Inhibition of human DDR2 at 10 uM by Kinomescan profiling analysis relative to control; method in brief: as §4
T1 sequence (whole entry): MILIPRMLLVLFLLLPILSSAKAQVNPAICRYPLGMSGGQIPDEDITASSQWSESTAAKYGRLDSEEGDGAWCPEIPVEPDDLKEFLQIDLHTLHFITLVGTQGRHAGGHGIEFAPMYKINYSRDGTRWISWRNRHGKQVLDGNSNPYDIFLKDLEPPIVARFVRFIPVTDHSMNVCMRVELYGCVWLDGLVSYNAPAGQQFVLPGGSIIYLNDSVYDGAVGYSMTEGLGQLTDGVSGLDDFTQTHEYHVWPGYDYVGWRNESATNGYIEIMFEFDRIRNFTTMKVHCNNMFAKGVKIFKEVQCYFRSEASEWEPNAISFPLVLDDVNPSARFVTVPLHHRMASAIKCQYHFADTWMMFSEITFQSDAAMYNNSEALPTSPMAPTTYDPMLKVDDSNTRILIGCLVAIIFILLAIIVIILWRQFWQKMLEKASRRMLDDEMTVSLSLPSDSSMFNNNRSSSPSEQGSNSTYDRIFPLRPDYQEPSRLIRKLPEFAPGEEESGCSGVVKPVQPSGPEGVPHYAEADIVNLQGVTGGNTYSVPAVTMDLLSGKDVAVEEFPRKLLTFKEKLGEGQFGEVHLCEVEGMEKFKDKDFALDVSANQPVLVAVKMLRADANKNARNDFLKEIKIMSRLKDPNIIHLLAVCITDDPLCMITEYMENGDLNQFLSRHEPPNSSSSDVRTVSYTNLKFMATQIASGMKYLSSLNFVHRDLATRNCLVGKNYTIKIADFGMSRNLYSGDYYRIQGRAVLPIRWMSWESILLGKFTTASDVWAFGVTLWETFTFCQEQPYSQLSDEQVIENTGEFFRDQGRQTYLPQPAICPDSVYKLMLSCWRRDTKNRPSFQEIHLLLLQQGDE

SMILES | IC50 [1] [nM] | IC50 [2] [µM] | Activity [3] | IC50 [4] [nM] | IC50 [5] [µM] | IC50 [7] [nM] | IC50 [9] [nM] | Activity [10] | IC50 [11] [µM] | IC50 [15] [nM] | IC50 [16] [nM] | Activity [17] | IC50 [18] [nM] | Activity [19] | IC50 [21] [µM] | IC50 [22] [nM] | Activity [23] | IC50 [24] [nM] | growth inhibition (GI) [25] | IC50 [26] [µM] | also measured
c1ccc(N2CCN(c3ncnc4c3ncn4C3CCCC3)CC2)cc1 | < 100 | 4 | Active | 1200 | 5.8 | 100 | 1000 | Active | 6 | 2000 | 2100 | Active | 200 | Active | 13 | 600 | Active | 2400 | Active | 11 | inhibition [6]: Active; inhibition [8]: Active; inhibition [12]: 13%; inhibition [13]: Active; inhibition [14]: Active; inhibition [20]: 1.9%
c1ccc(Oc2ccc(-c3ncnc4c3ncn4C3CCCC3)cc2)cc1 | 100 | 6.5 | Active | 200 | 2.5 | 2800 | 700 | inactive | 65 | < 100 | 800 | Active | 100 | inactive | 20 | 500 | Active | 2 | Active | 9.9 | inhibition [27]: 6%
Fc1ccc(N2CCN(c3ncnc4c3ncn4C3CCCC3)CC2)cc1 | 4300 | 6 | Active | 1000 | 7 | 9100 | 1500 | inactive | 41 | 3300 | 1600 | Active | 7000 | inactive | 26 | 1500 | Active | 500 | Active | 16 | 
COc1ccc(N2CCN(c3ncnc4c3ncn4C3CCCC3)CC2)cc1 | 300 | 9.3 | Active | 300 | 13 | 1000 | 1300 | inactive | 13 | 2000 | 5000 | Active | 600 | inactive | 38 | 2600 | Active | 300 | Active | 15 | 
Clc1ccc(N2CCN(c3ncnc4c3ncn4C3CCCC3)CC2)cc1 | 400 | 19.3 |  | 1800 | 12.3 | 4100 | 100 | inactive | 12.2 | 6900 | 600 | Active | 4000 | inactive | 2 | 2000 | Active | 10 | Active | 4 | inhibition [8]: Active
